By inhibition is commonly meant the relative decrease from the control value, in per cent. Usually IC50 stands for the concentration that inhibits the measured activity by half. The Ki is a dissociation constant, usually derived from enzyme kinetics or from competition with a known ligand.

Active and inactive are the calls of the source. The calls are words filed in the database; no cut-off is given here.

In series [1] the target is T1, Coagulation factor XII (Homo sapiens) (UniProt P00748).
T1 sequence (whole entry): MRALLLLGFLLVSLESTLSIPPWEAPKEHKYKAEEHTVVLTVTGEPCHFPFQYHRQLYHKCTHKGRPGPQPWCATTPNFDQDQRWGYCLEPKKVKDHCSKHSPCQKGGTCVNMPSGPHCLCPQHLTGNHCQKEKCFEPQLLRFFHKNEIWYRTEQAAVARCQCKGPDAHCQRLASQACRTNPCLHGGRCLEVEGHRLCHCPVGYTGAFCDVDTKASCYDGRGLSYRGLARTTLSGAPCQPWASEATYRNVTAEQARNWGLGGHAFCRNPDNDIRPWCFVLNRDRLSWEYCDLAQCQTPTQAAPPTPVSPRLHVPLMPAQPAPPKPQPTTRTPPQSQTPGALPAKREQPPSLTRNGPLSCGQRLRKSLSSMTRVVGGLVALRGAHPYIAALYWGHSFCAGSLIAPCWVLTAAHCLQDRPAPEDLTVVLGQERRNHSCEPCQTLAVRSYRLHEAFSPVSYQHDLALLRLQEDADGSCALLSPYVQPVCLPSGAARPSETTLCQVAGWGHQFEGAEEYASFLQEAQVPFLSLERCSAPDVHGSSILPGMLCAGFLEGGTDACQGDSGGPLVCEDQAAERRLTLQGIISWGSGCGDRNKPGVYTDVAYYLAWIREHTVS
The series is described as follows: Inhibition of human coagulation factor beta 12a at 100 uM.

Series [2] is filed under the species Homo sapiens. The series can be described thus: Inhibition of human chymotrypsin at 100 uM.
The target of series [3] is Prothrombin (Homo sapiens) (UniProt P00734). The series is described as follows: Inhibition of human thrombin at 100 uM.
Series [4] is described as follows: Inhibition of chymotrypsin-like activity of human 20s proteasome beta-1 subunit in human erythrocyte assessed as hydrolysis of Ac-WLA-AMC fluorogenic substrate.
For series [5], the species on record is Homo sapiens. The series is described as follows: Inhibition of human elastase at 100 uM.
Series [6] in a line: Cytotoxicity against human Calu6 cells assessed as cellular ATP level after 72 hrs by luminescence-based ATPlite assay. Type of series: cell-based, Calu-6. Particulars: read-out: LC50. In short, it runs like this:
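Calu6 cells, 2000 per well, incubated with compound for 72 h. Viability read as cellular ATP by luminescence (ATPlite). Values are means of at least three independent experiments.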

Series [7] has as its target Procathepsin L (Homo sapiens) (UniProt P07711). The series is described as follows: Inhibition of human cathepsin L at 100uM.
For series [8], the target named is Tissue-type plasminogen activator (Homo sapiens) (UniProt P00750). The series can be described thus: Inhibition of tissue plasminogen activator at 100 uM.
Series [9] deals with Plasminogen (Homo sapiens) (UniProt P00747). The series is described as follows: Inhibition of human plasmin at 100 uM.
The nature of series [10]: Inhibition of chymotrypsin-like activity of human 20s proteasome beta2 subunit in human erythrocyte assessed as hydrolysis of Ac-WLA-AMC fluorogenic substrate.
Series [11] can be described thus: Binding affinity to chymotrypsin-like activity of 20S proteasome.
In series [12] the target is T2, Calpain-1 catalytic subunit (Homo sapiens) (UniProt P07384).
T2 sequence (whole entry): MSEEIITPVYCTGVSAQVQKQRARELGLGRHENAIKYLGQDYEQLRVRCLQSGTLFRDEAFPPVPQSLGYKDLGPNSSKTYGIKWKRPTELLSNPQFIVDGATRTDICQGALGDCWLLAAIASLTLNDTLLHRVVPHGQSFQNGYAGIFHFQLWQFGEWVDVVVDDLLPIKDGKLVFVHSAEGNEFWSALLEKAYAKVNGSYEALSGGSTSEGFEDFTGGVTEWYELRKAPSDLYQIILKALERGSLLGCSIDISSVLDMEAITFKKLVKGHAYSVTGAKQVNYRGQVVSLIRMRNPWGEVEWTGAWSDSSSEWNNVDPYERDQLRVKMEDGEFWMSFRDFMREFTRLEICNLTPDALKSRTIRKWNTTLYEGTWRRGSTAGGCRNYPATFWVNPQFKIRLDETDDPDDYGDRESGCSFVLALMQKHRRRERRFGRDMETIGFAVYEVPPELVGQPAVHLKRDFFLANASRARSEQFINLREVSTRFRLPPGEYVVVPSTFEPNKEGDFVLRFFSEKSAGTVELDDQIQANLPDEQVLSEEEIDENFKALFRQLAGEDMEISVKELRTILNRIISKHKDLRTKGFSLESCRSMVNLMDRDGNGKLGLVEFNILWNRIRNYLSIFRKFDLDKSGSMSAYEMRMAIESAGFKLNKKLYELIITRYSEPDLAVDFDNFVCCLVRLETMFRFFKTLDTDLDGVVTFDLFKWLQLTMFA
The series is described as follows: Inhibition of human calpain 1 at 100 uM.

Another series addresses Trypsin (Homo sapiens) (UniProt P07477+P07478+P35030). The series can be described thus: Inhibition of human trypsin at 100 uM. In kind it is protein assay.
The test system of a further series is HEK293. The series can be described thus: (§1) Inhibition of TNF-alpha-induced NF-kappaB activation in human HEK293 cells after 3 hrs by luciferase reporter gene assay. To be noted: dose or concentration not given here. In kind it is cell-based. Set-up: concentration or dose not given beside the values. In outline: (§2)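 NF-κB-luciferase reporter in HEK293 cells (10,000 per well). Cells were pre-incubated with compound for 1 h, then stimulated with 10 ng/ml TNF-α for 3 h with compound still present. IC50 and percentage inhibition were reported as means of at least three independent experiments.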

The nature of series [13]: as §1. In kind it is cell-based. To be noted: HEK293, 3 h. In short, it runs like this:
as §2

Series [14] deals with Cathepsin B (Homo sapiens) (UniProt P07858). The series can be described thus: Inhibition of human cathepsin B at 100uM.
Series [15] can be described thus: Inhibition of chymotrypsin-like activity of human 20s proteasome beta5 subunit in human erythrocyte assessed as hydrolysis of Ac-WLA-AMC fluorogenic substrate.

Chain of Plasminogen (Homo sapiens) (P00747 97-580 limits assumed): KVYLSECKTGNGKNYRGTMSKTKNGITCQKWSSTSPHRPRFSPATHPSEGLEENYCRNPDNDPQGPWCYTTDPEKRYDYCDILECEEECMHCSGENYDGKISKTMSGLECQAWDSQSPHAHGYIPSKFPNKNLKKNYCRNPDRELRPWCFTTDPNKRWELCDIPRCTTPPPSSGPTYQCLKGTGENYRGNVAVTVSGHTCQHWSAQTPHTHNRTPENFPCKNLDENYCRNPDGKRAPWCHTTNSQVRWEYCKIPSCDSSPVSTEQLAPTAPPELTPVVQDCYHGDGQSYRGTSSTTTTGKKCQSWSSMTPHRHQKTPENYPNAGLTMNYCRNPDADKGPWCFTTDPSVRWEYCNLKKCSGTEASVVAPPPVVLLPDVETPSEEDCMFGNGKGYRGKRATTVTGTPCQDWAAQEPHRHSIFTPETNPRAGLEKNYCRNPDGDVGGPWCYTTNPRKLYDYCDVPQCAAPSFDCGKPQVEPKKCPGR
Chain of Plasminogen (Homo sapiens) (P00747 581-810 limits assumed): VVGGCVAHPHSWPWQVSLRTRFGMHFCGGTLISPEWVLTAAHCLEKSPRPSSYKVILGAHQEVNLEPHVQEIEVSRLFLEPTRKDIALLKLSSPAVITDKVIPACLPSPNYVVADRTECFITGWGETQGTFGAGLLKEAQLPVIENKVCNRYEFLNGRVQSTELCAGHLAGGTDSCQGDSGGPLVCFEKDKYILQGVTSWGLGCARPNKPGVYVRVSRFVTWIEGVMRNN
Chain of Tissue-type plasminogen activator (Homo sapiens) (P00750 36-562 limits assumed): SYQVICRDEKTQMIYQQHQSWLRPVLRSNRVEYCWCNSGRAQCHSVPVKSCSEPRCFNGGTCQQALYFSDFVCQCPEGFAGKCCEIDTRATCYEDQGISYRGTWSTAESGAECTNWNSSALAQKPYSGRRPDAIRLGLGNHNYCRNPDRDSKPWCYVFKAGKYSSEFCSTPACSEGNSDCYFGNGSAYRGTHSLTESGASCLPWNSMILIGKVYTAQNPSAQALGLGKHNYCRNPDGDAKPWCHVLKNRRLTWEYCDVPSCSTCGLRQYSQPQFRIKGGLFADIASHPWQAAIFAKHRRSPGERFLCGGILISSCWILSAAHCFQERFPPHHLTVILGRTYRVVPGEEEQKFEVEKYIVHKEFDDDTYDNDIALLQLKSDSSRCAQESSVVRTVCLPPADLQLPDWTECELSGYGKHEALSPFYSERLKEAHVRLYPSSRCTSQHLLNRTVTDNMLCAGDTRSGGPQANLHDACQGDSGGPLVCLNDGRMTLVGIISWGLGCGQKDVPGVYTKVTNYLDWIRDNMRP
Chain of Procathepsin L (Homo sapiens) (P07711 114-333 limits assumed): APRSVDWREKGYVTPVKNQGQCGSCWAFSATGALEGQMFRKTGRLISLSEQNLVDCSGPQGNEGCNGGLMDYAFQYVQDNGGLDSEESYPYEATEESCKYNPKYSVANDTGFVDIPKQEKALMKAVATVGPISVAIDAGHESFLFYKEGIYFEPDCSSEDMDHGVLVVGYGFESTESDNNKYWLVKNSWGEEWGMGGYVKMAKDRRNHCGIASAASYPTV

Take `CC(C)C[C@H](NC(=O)[C@H](Cc1ccccc1)NC(=O)c1cnccn1)B(O)O` [BORTEZOMIB]: the inhibition result (in [1]; in the series filed under Homo sapiens [2]; in series [3]; in the series filed under Homo sapiens [5]; in [7]; in series [8]) was “Active” in each case. The inhibition entry (in series [9]; in [12]; at Trypsin (Homo sapiens); in series [14]) was “Active” throughout. Besides, the IC50 was more than 20000 nM in series [4], more than 20000 nM in series [10] and 10 nM in series [13]. In addition, the CC50 at 72 h in [6] is 6.1 nM. In addition, the Ki in series [11] amounted to 0.55 nM. Also, the inhibition with HEK293 is 100%.

`C=CCNC(=O)[C@H](CCc1ccccc1)NC(=O)[C@@H](NC(=O)c1ccc(OCc2ccccc2)cc1)[C@@H](C)O`: the inhibition entry (in series [1]; in the series filed under Homo sapiens [2]; in series [3]; in the series filed under Homo sapiens [5]; in series [7]; in [8]) was “Active” throughout. The inhibition result (in series [9]; in series [12]; on Trypsin (Homo sapiens); in [14]) was “Active” in each case. Moreover, the IC50 in [15] was 100 nM; in series [4], more than 20000 nM; in series [10], more than 20000 nM; in [13] it was 880 nM. Also, in series [6], the CC50 at 72 h came to 2800 nM. This compound showed an inhibition in the series on HEK293 of 99%.

With `Cc1ccc(CNC(=O)[C@H](CCc2ccccc2)NC(=O)[C@@H](NC(=O)c2ccc(OCc3ccccc3)cc2)[C@@H](C)O)cc1`, the inhibition entry (in series [1]; in the series listed under Homo sapiens [2]; in series [3]; in the series listed under Homo sapiens [5]; in series [7]; in series [8]) was “Active” in each case. Moreover, the inhibition result (in [9]; in series [12]; on Trypsin (Homo sapiens); in [14]) was “Active” each time. For the same compound, the IC50 is 20 nM in series [15], more than 20000 nM in series [4], more than 20000 nM in series [10] and 120 nM in series [13]. In addition, the CC50 at 72 h in series [6] was found to be 380 nM. Further, the inhibition in the series on HEK293 is 81%.

For the compound `Cc1ccc(CNC(=O)[C@H](CCc2ccccc2)NC(=O)[C@@H](NCc2ccc(OCc3ccccc3)cc2)[C@@H](C)O)cc1`, the inhibition result (in series [1]; in the series listed under Homo sapiens [2]; in series [3]; in the series listed under Homo sapiens [5]; in series [7]; in series [8]) was “Active” each time. Moreover, the inhibition result (in series [9]; in [12]; on Trypsin (Homo sapiens); in series [14]) was “Active” in each case. The IC50 in series [15] is 3100 nM; in series [4], more than 20000 nM; in series [10], more than 20000 nM; in series [13], more than 50000 nM. In addition, the CC50 at 72 h in series [6] was 14000 nM. This compound returned an inhibition with HEK293 of 37%.

`COC[C@H](NC(=O)Cc1cccc(Oc2ccccc2)c1)C(=O)N[C@@H](CCc1ccccc1)C(=O)NCc1ccc(C)cc1`: the inhibition result (in series [1]; in the series filed under Homo sapiens [2]; in [3]; in the series filed under Homo sapiens [5]; in series [7]; in [8]) was “Active” in each case. In addition, the inhibition entry (in series [9]; in series [12]; on Trypsin (Homo sapiens); in series [14]) was “Active” throughout. Also, the IC50 was 550 nM in series [15], more than 20000 nM in series [4], more than 20000 nM in [10] and 6100 nM in [13]. Besides, the CC50 at 72 h in [6] is more than 25000 nM. Further, the inhibition in the series on HEK293 was 40%.

As for `COc1ccc2c(c1)C(CC(=O)N[C@H](C(=O)N[C@@H](CCc1ccccc1)C(=O)NCc1ccc(C)cc1)[C@@H](C)O)CC2=O` (stereo partly drawn), the inhibition result (in series [1]; in the series filed under Homo sapiens [2]; in series [3]; in the series listed under Homo sapiens [5]; in series [7]; in [8]) was “Active” throughout. The inhibition result (in series [9]; in series [12]; at Trypsin (Homo sapiens); in [14]) was “Active” in each case. The IC50 in [15] is 25 nM; in series [4], more than 20000 nM; in series [10] it was more than 20000 nM; in series [13], 320 nM. In addition, in series [6], the CC50 at 72 h was determined as 1200 nM. In the series on HEK293, this compound returned an inhibition of 89%.

Regarding `Cc1ccc(CNC(=O)[C@H](CCc2ccccc2)NC(=O)[C@@H](NC(=O)Cc2cccc(Oc3ccccc3)c2)[C@@H](C)O)cc1`, the inhibition entry (in series [1]; in the series filed under Homo sapiens [2]; in series [3]; in the series filed under Homo sapiens [5]; in series [7]; in [8]) was “Active” in each case. For the same compound, the inhibition entry (in [9]; in [12]; at Trypsin (Homo sapiens); in series [14]) was “Active” each time. Also, the IC50 in series [15] is 450 nM; in [4], more than 20000 nM; in series [10], more than 20000 nM; in series [13], 24000 nM. For the same compound, the CC50 at 72 h in series [6] came to 15000 nM. In the series with HEK293, this compound returned an inhibition of 30%.

For `Cc1ccc(CNC(=O)[C@H](CCc2ccccc2)NC(=O)[C@H](CCc2ccccc2)NC(=O)Cc2cccc(Oc3ccccc3)c2)cc1`, the inhibition entry (in [1]; in the series filed under Homo sapiens [2]; in series [3]; in the series filed under Homo sapiens [5]; in series [7]; in series [8]) was “Active” in each case. Moreover, the inhibition result (in series [9]; in [12]; on Trypsin (Homo sapiens); in series [14]) was “Active” in each case. The IC50 was 1100 nM in series [15], more than 20000 nM in series [4], more than 20000 nM in [10] and more than 50000 nM in series [13]. In addition, the CC50 at 72 h in series [6] is more than 25000 nM. Besides, in the series on HEK293, the inhibition was 28%.

Values taken from ChEMBL document CHEMBL1268915, “Optimization of a series of dipeptides with a P3 threonine residue as non-covalent inhibitors of the chymotrypsin-like activity of the human 20S proteasome” (Bioorg Med Chem Lett, 2010).
